GI50 data for ten compounds are collected here from ChEMBL document CHEMBL1148478, “Benzo[f]azino[2,1-a]phthalazinium cations: novel DNA intercalating chromophores with antiproliferative activity” (2004).

Assay [1] relates to PANC-1. Nature of the assay: In vitro antiproliferative activity against human PANC-1 pancreas cell line. Type of assay: functional. A digest of the protocol: (§1)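 SRB colorimetric growth assay. Cells seeded at 5×10^3 per well in RPMI and left to attach in drug-free medium for 18 h. Compounds were then added in DMSO/H2O 3:7 and exposed for 72 h. Cells were fixed with cold 50% TCA for 60 min at 4 °C and stained with 0.4% SRB for 10 min. Bound dye was solubilized in Tris and OD read at 490 nm. GI50 was derived from control, test and time-zero OD. Triplicate; values above 10 μM were scored NS.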

Assay [2] concerns IGROV-1. Kind of assay: In vitro antiproliferative activity against human IGROV-ET ovarian cell line; NS = Not significant. Type of assay: functional, cell-based. The method in brief: as §1
Assay [3] relates to K562. Nature of the assay: In vitro antiproliferative activity against human K-562 cell line. Format: functional. The method in brief:
as §1

Assay [4] concerns HeLa. Kind of assay: In vitro antiproliferative activity against human HeLa-APL cervix cell line. Type of assay: functional. A digest of the protocol:
as §1

The subject of the next assay is SK-BR-3. Nature of the assay: In vitro antiproliferative activity against human SK-BR-3 breast cell line. Format: functional. A digest of the protocol: as §1
Assay [5] deals with SK-MEL-28. Nature of the assay: In vitro antiproliferative activity against human MEL-28 melanoma cell line. Format: functional. A digest of the protocol: as §1
Assay [6] concerns IGROV-1. Nature of the assay: In vitro antiproliferative activity against human IGROV ovarian cell line. Format: functional. The method in brief:
as §1

Assay [7] deals with DU-145. Nature of the assay: In vitro antiproliferative activity against human DU-145 prostate cell line. Format: functional. A digest of the protocol: as §1
For assay [8], the system named is HeLa. Nature of the assay: In vitro antiproliferative activity against human HeLa cervix cell line. Format: functional. A digest of the protocol:
as §1

Assay [9] has as its system LoVo. Kind of assay: In vitro antiproliferative activity against human LOVO-DOX colon cell line; NS = Not significant. Type of assay: functional, cell-based. A digest of the protocol: as §1
Assay [10] relates to LoVo. Kind of assay: In vitro antiproliferative activity against human LOVO colon cell line. Type of assay: functional. A digest of the protocol: as §1
Assay [11] concerns HT-29. Kind of assay: In vitro antiproliferative activity against human HT-29 colon cell line. Type of assay: functional. A digest of the protocol:
as §1

For assay [12], the system named is A549. Kind of assay: In vitro antiproliferative activity against human A-549 NSCL cell line. Format: functional. The method in brief: as §1
Another assay has as its system LNCaP. Kind of assay: In vitro antiproliferative activity against human LN-caP prostate cell line. Format: functional. The method in brief:
as §1

The test system of assay [13] is IGROV-1. Kind of assay: In vitro antiproliferative activity against human IGROV-ET ovarian cell line. Type of assay: functional. The method in brief:
as §1

The test system of assay [14] is LoVo. Nature of the assay: In vitro antiproliferative activity against human LOVO-DOX colon cell line. Format: functional. The method in brief:
as §1

Assay [15] relates to K562. Nature of the assay: In vitro antiproliferative activity against human K-562 cell line; NS = Not significant. Format: functional, cell-based. The method in brief:
as §1

Assay [16] relates to HeLa. Kind of assay: In vitro antiproliferative activity against human HeLa-APL cervix cell line; NS = Not significant. Type of assay: functional, cell-based. A digest of the protocol: as §1
Assay [17] has as its system A549. Nature of the assay: In vitro antiproliferative activity against human A-549 NSCL cell line; NS = Not significant. Type of assay: functional, cell-based. A digest of the protocol:
as §1

The subject of assay [18] is DU-145. Nature of the assay: In vitro antiproliferative activity against human DU-145 prostate cell line; NS = Not significant. Format: functional, cell-based. The method in brief:
as §1

Assay [19] relates to HT-29. Nature of the assay: In vitro antiproliferative activity against human HT-29 colon cell line; NS = Not significant. Type of assay: functional, cell-based. A digest of the protocol:
as §1

In assay [20] the test system is LoVo. Kind of assay: In vitro antiproliferative activity against human LOVO colon cell line; NS = Not significant. Format: functional, cell-based. A digest of the protocol:
as §1

Assay [21] concerns HeLa. Kind of assay: In vitro antiproliferative activity against human HeLa cervix cell line; NS = Not significant. Format: functional, cell-based. A digest of the protocol: as §1
Assay [22] relates to PANC-1. Nature of the assay: In vitro antiproliferative activity against human PANC-1 pancreas cell line; NS = Not significant. Type of assay: functional, cell-based. The method in brief: as §1
The test system of assay [23] is SK-MEL-28. Kind of assay: In vitro antiproliferative activity against human MEL-28 melanoma cell line; NS = Not significant. Format: functional, cell-based. A digest of the protocol:
as §1

The structures appear in SMILES notation. Activity calls are given as the source filed them. No cut-off for these calls is given here.

For the compound `CCOc1ccc(-c2n[n+]3c4ccccc4ccc3c3ccc4ccccc4c23)cc1`, the GI50 in the assay on PANC-1 [1] is 4900 nM; with K562 [3], 6700 nM; in the assay on HeLa [4], 7400 nM; in the assay on SK-BR-3, 3900 nM; in the assay on SK-MEL-28 [5], 5300 nM; with IGROV-1 [6] it was 2600 nM. Further, the GI50 in the assay with DU-145 [7] came to 5800 nM; with HeLa [8], 4600 nM; in the assay on LoVo [10], 6300 nM; in the assay with HT-29 [11] it was 5400 nM; with A549 [12] it was 6000 nM; in the assay with LNCaP, 2600 nM. Besides, the GI50 entry with IGROV-1 [2] and in the assay on LoVo [9] was “inactive” in each case.
As to `Cc1cccc2c3ccc4ccccc4c3c(-c3ccccc3)n[n+]12`, the GI50 was determined as 3400 nM in the assay with PANC-1 [1]; 1500 nM in the assay with K562 [3]; 2900 nM in the assay with IGROV-1 [13]; 4100 nM with HeLa [4]; 500 nM with SK-BR-3; 5400 nM in the assay on LoVo [14]. The GI50 in the assay on SK-MEL-28 [5] came out at 2500 nM; with IGROV-1 [6] it was 1700 nM; in the assay with DU-145 [7], 3100 nM; in the assay with HeLa [8] it was 3800 nM; in the assay on LoVo [10] it was 3000 nM; in the assay on HT-29 [11], 1200 nM. Besides, the GI50 turned out to be 4200 nM with A549 [12] and 400 nM with LNCaP.
Regarding `Cc1cc[n+]2nc(-c3ccccc3)c3c4ccccc4ccc3c2c1`, the GI50 entry in the assay with K562 [15], with HeLa [16], with IGROV-1 [2], in the assay on A549 [17], in the assay with DU-145 [18] and in the assay on HT-29 [19] was “inactive” each time. The GI50 entry in the assay with LoVo [20], in the assay with HeLa [21], with PANC-1 [22] and with LoVo [9] was “inactive” in each case. In addition, the GI50 in the assay on SK-BR-3 is 4600 nM; with SK-MEL-28 [5], 8400 nM; with IGROV-1 [6], 6500 nM; in the assay on LNCaP, 4000 nM.
For `c1ccc(-c2n[n+]3c4ccccc4ccc3c3ccc4ccccc4c23)cc1`, the GI50 in the assay on PANC-1 [1] was 1300 nM; in the assay with K562 [3], 400 nM; with IGROV-1 [13], 2000 nM; in the assay with HeLa [4], 100 nM; in the assay on SK-BR-3 it was 500 nM; with LoVo [14] it was 3500 nM. Besides, the GI50 amounted to 1000 nM in the assay with SK-MEL-28 [5]; 500 nM in the assay on IGROV-1 [6]; 1000 nM in the assay on DU-145 [7]; 700 nM in the assay on HeLa [8]; 600 nM in the assay on LoVo [10]; 400 nM in the assay with HT-29 [11]. The figures for the GI50 in the assay with A549 [12] and with LNCaP were 800 nM and 300 nM, respectively.
Consider `CCOc1ccc(-c2n[n+]3c(C)cccc3c3ccc4ccccc4c23)cc1`, for which the concentration for 50% growth inhibition (GI50) with PANC-1 [1] turned out to be 1000 nM; with K562 [3] it was 600 nM; in the assay with IGROV-1 [13], 4500 nM; in the assay with HeLa [4] it was 1400 nM; with SK-BR-3, 500 nM; in the assay with LoVo [14], 7000 nM. For the same compound, the GI50 in the assay with SK-MEL-28 [5] was found to be 1200 nM; with IGROV-1 [6], 2400 nM; in the assay on DU-145 [7] it was 1800 nM; with HeLa [8] it was 1300 nM; with LoVo [10] it was 1000 nM; in the assay on HT-29 [11] it was 600 nM. Moreover, the values for the GI50 in the assay on A549 [12] and in the assay with LNCaP were 800 nM and 400 nM, respectively.
Consider `CCOc1ccc(-c2n[n+]3ccccc3c3ccc4ccccc4c23)cc1`, for which the concentration for 50% growth inhibition (GI50) with PANC-1 [1] is 2100 nM; in the assay with K562 [3], 1200 nM; with IGROV-1 [13], 8600 nM; in the assay with HeLa [4], 5000 nM; with SK-BR-3, 1200 nM; in the assay with LoVo [14], 8000 nM. The 50% growth inhibitory concentration (GI50) in the assay on SK-MEL-28 [5] is 2600 nM; with IGROV-1 [6], 3800 nM; with DU-145 [7] it was 4800 nM; with HeLa [8], 3100 nM; in the assay on LoVo [10], 2900 nM; with HT-29 [11] it was 1100 nM. Moreover, the GI50 with A549 [12] is 3000 nM; in the assay on LNCaP, 500 nM.
As for `c1ccc(-c2n[n+]3ccccc3c3ccc4ccccc4c23)cc1`, the GI50 result in the assay with SK-MEL-28 [23], with HeLa [16], with IGROV-1 [2], in the assay on A549 [17], in the assay with DU-145 [18] and in the assay on HT-29 [19] was “inactive” in each case. Besides, the GI50 entry in the assay on LoVo [20], in the assay with HeLa [21], in the assay on PANC-1 [22] and with LoVo [9] was “inactive” in each case. The 50% growth inhibitory concentration (GI50) in the assay with K562 [3] was 7600 nM; in the assay with SK-BR-3 it was 9700 nM; in the assay on IGROV-1 [6], 100 nM; in the assay with LNCaP, 5200 nM.
Turning to `COc1cccc2c1C(=O)c1c(O)c3c(c(O)c1C2=O)C[C@@](O)(C(=O)CO)C[C@@H]3O[C@H]1C[C@H](N)[C@H](O)[C@H](C)O1` [DOXORUBICIN], the GI50 in the assay with PANC-1 [1] was 3500 nM; in the assay on K562 [3], 30 nM; with IGROV-1 [13], 2400 nM; with HeLa [4] it was 10 nM; in the assay on SK-BR-3 it was 1100 nM; with LoVo [14] it was 2400 nM. In addition, the GI50 with SK-MEL-28 [5] came to 3100 nM; in the assay on IGROV-1 [6], 4400 nM; in the assay on DU-145 [7], 20 nM; in the assay with HeLa [8], 10 nM; in the assay on LoVo [10], 10 nM; with HT-29 [11], 3100 nM. For the same compound, the GI50 was 70 nM with A549 [12] and 20 nM in the assay with LNCaP.
For the compound `Cc1ccc2c(ccc3c4ccc5ccccc5c4c(-c4ccccc4)n[n+]23)c1`, the concentration for 50% growth inhibition (GI50) turned out to be 700 nM in the assay with PANC-1 [1]; 200 nM with K562 [3]; 1800 nM in the assay on IGROV-1 [13]; 500 nM with SK-BR-3; 3600 nM in the assay on LoVo [14]; 500 nM in the assay on SK-MEL-28 [5]. In addition, the GI50 came to 500 nM in the assay with IGROV-1 [6]; 500 nM with DU-145 [7]; 500 nM in the assay with HeLa [8]; 400 nM in the assay with LoVo [10]; 400 nM in the assay on HT-29 [11]; 600 nM in the assay with A549 [12]. It took 200 nM to inhibit growth with LNCaP by half (GI50). Moreover, the GI50 result with HeLa [16] is “inactive”.
With `CCOc1ccc(-c2n[n+]3c4ccc(C)cc4ccc3c3ccc4ccccc4c23)cc1`, the concentration for 50% growth inhibition (GI50) came to 400 nM in the assay on PANC-1 [1]; 100 nM with K562 [3]; 1700 nM with IGROV-1 [13]; 600 nM in the assay on HeLa [4]; 500 nM in the assay with SK-BR-3; 400 nM with SK-MEL-28 [5]. The GI50 with IGROV-1 [6] is 400 nM; in the assay with DU-145 [7] it was 500 nM; in the assay on HeLa [8] it was 300 nM; with LoVo [10], 300 nM; with HT-29 [11], 200 nM; in the assay with A549 [12], 500 nM. In the assay on LNCaP, the GI50 turned out to be 70 nM. Further, in the assay with LoVo [9], the GI50 entry is “inactive”.
